This passage reports Activity and T/C results from ChEMBL document CHEMBL1955860, “Design, synthesis, and biological evaluation of 4-arylmethyl-1-phenylpyrazole and 4-aryloxy-1-phenylpyrazole derivatives as novel androgen receptor antagonists” (Bioorg Med Chem, 2012).

Where only a bound is given, the exact number is not on record here.

A short description of data set [1]: Anticancer activity against human LNCaP-hr cells assessed as prostate specific antigen level at 1 uM after 3 days by enzyme immunoassay relative to control. Format: functional. The essentials:
(§1)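 LNCaP-hr cells (CRPC model, T877A AR) seeded at 40,000 cells/well in phenol red-free RPMI1640 with 10% DCC-FBS; compounds at 1–10 µM added next day; secreted PSA measured and expressed as % of control; n = 3.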

The nature of data set [2]: Anticancer activity against human LNCaP-hr cells assessed as prostate specific antigen level at 10 uM after 3 days by enzyme immunoassay relative to control. Format: functional. The essentials: as §1
A short description of data set [3]: Anticancer activity against human LNCaP-hr cells xenografted in BALB/c athymic nude mouse assessed as change in tumor volume at 20 mg/kg, po bid after 28 days relative to control. Format: functional. The essentials: (§2)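 Mice castrated, then given LNCaP-hr cells (5 × 10⁷ cells/mL in PBS/Matrigel 1:1) s.c. in flank the same day; grouped at ~100–300 mm³ tumor volume (n = 6/group); from next day, oral dosing in 0.5% methylcellulose vehicle, bid or qd, 28 days. T/C% = tumor volume increase in treated/vehicle group × 100; serum/plasma PSA at end by ELISA.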
(In general: In xenograft studies the graft and the host belong to different species.)

Data set [4] is described as follows: Anticancer activity against human LNCaP-hr cells xenografted in BALB/c athymic nude mouse assessed as change in tumor volume at 40 mg/kg, po bid after 28 days relative to control. Format: functional. An outline of the steps:
as §2

A short description of data set [5]: Anticancer activity against human LNCaP-hr cells xenografted in BALB/c athymic nude mouse assessed as prostate specific antigen level in plasma at 20 mg/kg, po bid after 28 days relative to control. Format: functional. An outline of the steps: as §2
A short description of data set [6]: Anticancer activity against human LNCaP-hr cells xenografted in BALB/c athymic nude mouse assessed as prostate specific antigen level in plasma at 40 mg/kg, po bid after 28 days relative to control. Format: functional. An outline of the steps:
as §2

For data set [7], the system named is Mus musculus. Put plainly: Toxicity in athymic nude BALB/c mouse xenografted with human LNCaP-hr cells assessed as body weight loss at 20 mg/kg, po bid after 28 days. Format: organism-based. The arrangement: dose 20 mg/kg, route oral. The settings on record: in vivo. An outline of the steps: (§3)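 Castrated mice bearing s.c. LNCaP-hr xenografts (n = 6/group), dosed orally twice daily for 28 days in 0.5% methylcellulose vehicle; body weight tracked over the treatment period versus castration + vehicle controls.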

The test system of data set [8] is Mus musculus. Description: Toxicity in athymic nude BALB/c mouse xenografted with human LNCaP-hr cells assessed as body weight loss at 40 mg/kg, po bid after 28 days. The settings on record: in vivo. Format: organism-based. The arrangement: dose 40 mg/kg, route oral. An outline of the steps:
as §3

For data set [9], the system named is Mus musculus. Put plainly: Toxicity in athymic nude BALB/c mouse xenografted with human LNCaP-hr cells assessed as body weight loss at 50 mg/kg, po bid after 28 days. Format: organism-based. More on the design: dose 50 mg/kg, route oral. The settings on record: in vivo. The essentials:
as §3

A short description of data set [10]: Anticancer activity against human LNCaP-hr cells xenografted in BALB/c athymic nude mouse assessed as change in tumor volume at 50 mg/kg, po bid after 28 days relative to control. Format: functional. An outline of the steps: as §2
A short description of data set [11]: Anticancer activity against human LNCaP-hr cells xenografted in BALB/c athymic nude mouse assessed as prostate specific antigen level in plasma at 50 mg/kg, po bid after 28 days relative to control. Format: functional. The essentials:
as §2

Data set [12] in a line: Anticancer activity against human LNCaP-hr cells xenografted in BALB/c athymic nude mouse assessed as change in tumor volume at 100 mg/kg, po qd after 28 days relative to control. Format: functional. The essentials:
as §2

Data set [13] in a line: Anticancer activity against human LNCaP-hr cells xenografted in BALB/c athymic nude mouse assessed as prostate specific antigen level in plasma at 100 mg/kg, po qd after 28 days relative to control. Format: functional. The essentials: as §2

Consider `Cc1nn(-c2ccc(C#N)c(Cl)c2)c(C)c1Cc1ccc(C(=O)NC(C)(C)C)cc1`, for which the Activity in data set [1] was 33%; in [2] it was 57%.
In the case of `Cc1nn(-c2ccc(C#N)c(Cl)c2)c(C)c1Cc1ccc(C(=O)NCC(C)(C)O)cc1`, the Activity is on record as 27% in data set [1]; 31% in [2]; “Non-toxic” in the data set on Mus musculus [7]; “Non-toxic” in the data set with Mus musculus [8]; “Non-toxic” with Mus musculus [9]. Also, the T/C in data set [3] was 15%; in [4], 3%; in data set [5], 88%; in data set [6], 23%.
Turning to `Cc1nn(-c2ccc(C#N)c(Cl)c2)c(C)c1Cc1ccc(C(=O)N2CCOCC2)cc1`, in data set [1], the Activity is 35%.
As to `Cc1nn(-c2ccc(C#N)c(Cl)c2)c(C)c1Oc1ccc(C(=O)NCC(C)(C)O)cc1`, the figures for the Activity in data set [1] and in data set [2] were 33% and greater than 100%, respectively.
For `Cc1nn(-c2ccc(C#N)c(Cl)c2)c(C)c1Cc1cccc(C(N)=O)c1` the same measures were 21% and 35%.
In the case of `Cc1nn(-c2ccc(C#N)c(Cl)c2)c(C)c1Cc1ccc(C(N)=O)cc1`, the Activity in data set [1] turned out to be 76%.
Still for that read-out and setting: for `Cc1nn(-c2ccc(C#N)c(Cl)c2)c(C)c1Cc1ccc(C(=O)N(C)C)cc1` the value was 21%; for `Cc1nn(-c2ccc(C#N)c(Cl)c2)c(C)c1Cc1ccc(C(=O)NCCO)cc1`, 33%.
Turning to `Cc1nn(-c2ccc(C#N)c(Cl)c2)c(C)c1Oc1ccc(C(=O)N2CCOCC2)cc1`, the Activity in [1] and in data set [2] was 22% each time.
With `CC(=O)Nc1ccc(Oc2c(C)nn(-c3ccc(C#N)c(Cl)c3)c2C)nc1`, the Activity is reported as 8% in data set [1] and 14% in [2].
As for `Cc1nn(-c2ccc(C#N)c(Cl)c2)c(C)c1Oc1ccc(NC(=O)C(C)(C)C)cn1`, the figures for the Activity in data set [1] and in data set [2] were 8% and 5%, respectively. Further, the T/C in [10] is recorded as 2%; in data set [11] it was 17%.
Consider `CC(=O)Nc1ccc(Oc2c(C)nn(-c3ccc(C#N)c(Cl)c3)c2C)cn1`, for which the Activity turned out to be 11% in data set [1] and 39% in data set [2].
For the compound `CC(O)(CS(=O)(=O)c1ccc(F)cc1)C(=O)Nc1ccc(C#N)c(C(F)(F)F)c1` (configuration not stated) [BICALUTAMIDE], the Activity in data set [2] is greater than 100%. Besides, the T/C in data set [12] is given as 37%; in data set [13], 142%.

What is called T/C is the ratio of treated to control.
